Experimental data from the RNAGym collection of RNA variant scans (doi:10.1126/science.aae0568).
Variants at the floor of the assay were thinned out.

B1: tRNA (parent)
chain: GUUCCGUUGGCGUAAUGGUAACGCGUCUCCCUCCUAAGGAGAAGACUGCGGGUUCGAGUCCCGUACGGAACG

Variants of: B1
Assay: yeast fitness relative to wild type (ratio to wild type); higher = fitter; tRNA-Arg(CCU), competitive growth, 37 C, YPD
Procedure, shortened: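 Gene amplicons from the start population and from each of six end populations were read by 100-nucleotide paired-end sequencing. Those end populations came from pooled Saccharomyces cerevisiae strains carrying tRNA-Arg(CCU) gene variants at the native locus, competed in YPD at 37°C for 24 hours. Fitness relative to wild type was worked out from changes in genotype frequencies. Genotypes needed ≥ 100 starting reads, and estimates < 0.5 were set to 0.5.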

Variant | yeast fitness
A40C C66G | 0.669
G6A G39C C55G | ≤ 0.5
C11U C30U | 0.748
C5U C33G G38A C60A | 0.542
A21G C29U G38A C62U G67C | 0.629
A45C G50A | 0.969
C11G A57C C60U | ≤ 0.5
C11G G38C G58C U64A | ≤ 0.5
A14G A15U C30G | ≤ 0.5
U7A G9C C30U C34G A37G G68C | ≤ 0.5
A14G U19C A21U G68U | ≤ 0.5
C5A A15G | 0.779
A65G G68C | 0.859
G6A A20C C49G G50C | ≤ 0.5
C27A C31G A65U A70G | ≤ 0.5
C24U U59A U64C | ≤ 0.5
A15C G17U C46U | 0.633
C27U U53A | 0.628
U16A A37C | 0.653
G10C U13A A14G A20G C22A C24G C62G | ≤ 0.5
G10C A45C | 0.626
C5G C11G A21C U28G C66U | 0.605
C24G G25A C66U | 0.561
C5U C11U A40U G48A C49U | 0.709

Variant | yeast fitness
G18A C31A G56C | ≤ 0.5
C5A A42U G67A | ≤ 0.5
A45U C49G A70C | 0.65
G50A C55A | 0.702
C4U C11G A42G C49U A70U | ≤ 0.5
C29G G58C A69U | 0.607
U13C G25C C30G | 0.611
C5G A21C A45U C46U | ≤ 0.5
C4G C22G C33G A36C A65G | ≤ 0.5
U8G A20G A37G G44A A65C | ≤ 0.5
C22G C24A G68C | ≤ 0.5
U7G A45G A65C C66A | 1.03
C27G C30G U64G | ≤ 0.5
U13C G44A A69U | 0.696
C5G C27G | 0.81
C29G A36G C66G | ≤ 0.5
C5A U7A G52A G67A | ≤ 0.5
G9C U28C G44C G51A | ≤ 0.5
C11G A15C G41A C49G | ≤ 0.5
A36C G44C G51C | ≤ 0.5
U7C U28C | 0.879
U32G A40U G52A A57U | ≤ 0.5
U7G G63A | 0.888
C29A C33G A37G C49U C66U | ≤ 0.5

Variant | yeast fitness
U7C U16G A20G U26C C49G | ≤ 0.5
A14C C27G C33A A45U G67U | ≤ 0.5
A14U C27U C33U G51A G67A | ≤ 0.5
U2G C60G A69U | ≤ 0.5
G6A C27A A36G | ≤ 0.5
C4A C11U A40G | ≤ 0.5
A37G A40G A45U | 0.566
U16A C24U G44C | 0.6
A15G G48C A57U | 0.511
U19C C27G C29A C33A A43C | ≤ 0.5
A21U C22U A36G C49A | ≤ 0.5
C11U A36C U64A A70C | ≤ 0.5
U8C C46G | 1.04
G6A A36U G56A C66U | ≤ 0.5
G52C C60A | 0.641
C4G C27A C31U | ≤ 0.5
U26C C66G G68C | ≤ 0.5
U8A A15C A21U | ≤ 0.5
U28C C55A C61U G68A A70G | ≤ 0.5
U16G C49U C60A C61A | ≤ 0.5
A15G A36G A43U | 0.601
C34U U35C A45G U54A | 0.704
G38C G41C A65G | 0.597
C5U U35G | 0.592

Variant | yeast fitness
U26C C27G C34U A37U A43G A45G A57G | ≤ 0.5
U13A C55U A70C | 0.571
U59G A70U | 0.747
C11U C49U G56C C62U | ≤ 0.5
C30G C31G C33G A37C G67C | ≤ 0.5
C5U A42C | 1.01
U2A U16G A42G A43U C46U C62U | ≤ 0.5
G12A A42G | 0.837
G12C G25A U54C | 0.635
A14C A57C G68C | ≤ 0.5
U19C C29G A57G U59A G68U A70G | 0.55
C27G C55A A70U | ≤ 0.5
U3A C22G C29U A65C | ≤ 0.5
C11G A14G G48A C55U C66U G68C A69U | ≤ 0.5
C22U U32G C34U A40G A70U | 0.563
C22U C34G A36U U47C A65C | ≤ 0.5
G25U C29A G56C | ≤ 0.5
U7C C11A C30G | ≤ 0.5
U26A C31G C62U | 0.647
G23A C55U G58A | ≤ 0.5
U19C C33U G41C | 0.583
C4G C5U A37G C62U | ≤ 0.5
A14U A21G G39C A45G U53C C62U | ≤ 0.5
C33U A43G U53C | ≤ 0.5

Variant | yeast fitness
U3C G25A G68C A69G | 1.08
A45U C46U A57U | 0.539
U54C A69C | 0.965
C4G A43C C61A | 0.551
A14C A20U C66A | ≤ 0.5
G6A A42C G48A C62U | 0.698
U3A C4G U59A A65C A70C | ≤ 0.5
C24U U32A C33G | ≤ 0.5
C4U G18C C46U C60G | ≤ 0.5
A14G U26C C30U | 0.567
A14C A15G A42G A70U | 0.569
G6A A37U C62G | ≤ 0.5
C27G C33G G41A A65C | ≤ 0.5
U3C C31U A42G | 0.798
U2G C27G G52C | ≤ 0.5
C4U C33G C60G | ≤ 0.5
U28A A36G A57U A69U | ≤ 0.5
G6A C11U C34G G58A | 0.724
U3A G68C | 0.822
G18A A21U U32A | 0.593
A43G G51A | 0.853
U3A G38C C49U | ≤ 0.5
U26C A40C | 0.941
U2C A20C C29G A36C G52C A57U | ≤ 0.5

Variant | yeast fitness
C24G C31G C33A G50C C55G A57U C62U U64C | ≤ 0.5
A15U G44A | 0.65
G12C A45G U47C | 0.502
U3A A37U | 0.754
G6A U32C G44A C46A G52A C66U | 0.567
U16A G38A A65G C66G | ≤ 0.5
G12U A36G A69U | 0.733
C24A U64G A70C | ≤ 0.5
G44A C55U | 0.776
A15C A21U A36C C49U A69U | ≤ 0.5
U13A U16A C31G C33U G38C G58C C66G | ≤ 0.5
C66A A70U | 0.603
G23C C49G A57G A70U | ≤ 0.5
A36G C49A | 0.799
G6A A14G G18A A42C | 0.618
A37G C60G G68A | ≤ 0.5
U2A U3C G6A G39A | ≤ 0.5
C31G C34U G67U | ≤ 0.5
C22G U47C A65U | 0.64
C27G U32C U54C C62U | ≤ 0.5
G10C A14C C24U A70C | ≤ 0.5
A42U G44C | 0.842
A42C A45C G52C A69U | ≤ 0.5
C4U C60G A69C | 0.52

Variant | yeast fitness
G6A C34A | 0.739
A20C C49G C62U | ≤ 0.5
C5U U13C A20C A36G G52C | ≤ 0.5
U2G C34G C49G C61U A69G | ≤ 0.5
G41A U47G | 0.655
U2G A36G A40U A43U C66A | ≤ 0.5
C5U A14U A21G G68C | 0.588
U13A A20U C31G C34U G67U | ≤ 0.5
G6A U19G A43U A65G G68A | ≤ 0.5
U3A C30G C55U | 0.673
C5U G39A A57C | 0.656
C4U U8A A20G C24A G52C | 0.598
G12C G18A | 0.823
C4U C33G A36G G67A G68C | 0.604
C46A G56A | 1.01
C29U C30G A70C | 0.536
U8A C11U C46U G68A | ≤ 0.5
G9C U26A | 0.613
C33G C34G A43G C46G | ≤ 0.5
C4U G63A C66U | 0.792
U26A A69C | 1.06
C29G G63C A70U | ≤ 0.5
U13C A43G A45U | 0.587
